This passage reports IC50 and NA results from ChEMBL document CHEMBL1135503, “Lepadins D-F: antiplasmodial and antitrypanosomal decahydroquinoline derivatives from the tropical marine tunicate Didemnum sp” (J Med Chem, 2002).

SMILES strings stand for the structures. Converted amounts (≈) assume the structure as drawn. The source made the active and inactive calls. The calls are words filed in the database; no cut-off is given here. A value given as a limit tells only on which side of the number the result lay.

The test system of one assay is Trypanosoma cruzi. The assay can be described thus: 50% antitrypanosomal activity against Trypanosoma cruzi. It is filed as functional, organism-based. The procedure, abridged: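 Tulahuen strain of T. cruzi expressing E. coli β-galactosidase, grown as intracellular amastigotes in mammalian fibroblasts with drug for 5 days. Viability read colorimetrically from β-galactosidase turnover of chlorophenol red β-D-galactopyranoside, quantified on an ELISA reader. IC50 in µg/mL.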

For assay [1], the system named is Trypanosoma brucei rhodesiense. The assay can be described thus: 50% antitrypanosomal activity against Trypanosoma rhodesiense. It is filed as functional, organism-based. Put shortly: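 T. brucei rhodesiense grown axenically in culture medium supplemented with horse serum. IC50 in µg/mL.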
Assay [2] has as its system Plasmodium falciparum. Put plainly: Antiplasmodial activity against Plasmodium falciparum NF54. The format is functional, organism-based. Put shortly: (§1)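 P. falciparum (NF54 chloroquine-sensitive, K1 chloroquine-resistant) cultured in vitro in human A+ erythrocytes with Albumax. Readout is inhibition of parasite-specific [3H]hypoxanthine incorporation. IC50 in µg/mL taken from logarithmic dose–response curves.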

Assay [3] relates to Plasmodium falciparum. The assay can be described thus: Antiplasmodial activity against Plasmodium falciparum K1. It is filed as functional, organism-based. Put shortly:
as §1

The test system of a further assay is L6. Put plainly: Cytotoxic effect in rat skeletal muscle myoblast L6 cells. The format is functional, cell-based. Put shortly:
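Rat L6 skeletal muscle myoblast cells. IC50 in µg/mL.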

The target of assay [4] is Tyrosine-protein kinase Lck (Homo sapiens) (UniProt P06239). Put plainly: Inhibition of p56 Lck tyrosine kinase at 200 ug/mL (inactive).
Tyrosine-protein kinase Lck (Homo sapiens), sequence (P06239 2-509 limits assumed): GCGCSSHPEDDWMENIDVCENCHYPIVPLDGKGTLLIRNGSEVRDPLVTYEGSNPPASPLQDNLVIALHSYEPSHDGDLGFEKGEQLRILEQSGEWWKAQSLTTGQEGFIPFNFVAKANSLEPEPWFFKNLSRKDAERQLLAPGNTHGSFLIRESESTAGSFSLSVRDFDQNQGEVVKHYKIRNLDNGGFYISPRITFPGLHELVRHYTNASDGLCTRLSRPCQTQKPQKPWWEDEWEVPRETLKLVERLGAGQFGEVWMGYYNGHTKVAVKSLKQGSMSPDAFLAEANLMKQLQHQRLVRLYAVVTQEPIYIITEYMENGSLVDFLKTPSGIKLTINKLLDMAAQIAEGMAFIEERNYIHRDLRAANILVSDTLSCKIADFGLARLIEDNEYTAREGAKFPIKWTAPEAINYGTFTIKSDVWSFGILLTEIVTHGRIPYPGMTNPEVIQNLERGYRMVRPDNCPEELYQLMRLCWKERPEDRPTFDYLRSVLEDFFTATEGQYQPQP
In a further assay the test system is Microbotryum violaceum. Put plainly: Zone of inhibition from the edge of a circular filter disk impregnated with test substance, against Ustilago violacea (antifungal activity); NA means inactive. It is filed as functional, organism-based. The procedure, abridged:
(§2)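 Agar diffusion assay. Filter disks loaded with 0.02 mg sample each. Zone of inhibition measured in mm from the disk edge against the fungi Eurotium repens or Ustilago violacea (Microbotryum violaceum).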

The subject of assay [5] is Aspergillus pseudoglaucus. Put plainly: Zone of inhibition from the edge of a circular filter disk impregnated with test substance, against Eurotium repens (antifungal activity); NA means inactive. It is filed as functional, organism-based. The procedure, abridged: as §2
Where [6] appears, read: Trypanosoma cruzi, read-out: IC50.
[7] abbreviates: Trypanosoma brucei, read-out: IC50.
[8] abbreviates: Plasmodium falciparum, read-out: IC50.

What is called IC50 is the midpoint of a concentration-inhibition curve.

As to `CCCCC/C=C/C(=O)O[C@H]1C[C@@H]2[C@H](CCCCC(O)CCC)CCC[C@@H]2N[C@H]1C` (stereo partly specified) [LEPADIN F], the IC50 with Trypanosoma cruzi (setting [6]) was 2.6 µg/mL (≈ 6.17 µM); in assay [1] (setting [7]), 0.23 µg/mL (≈ 0.545 µM); with Plasmodium falciparum [2] (setting [8]), 0.3 µg/mL (≈ 0.711 µM); in the assay with Plasmodium falciparum [3] (setting [8]), 0.2 µg/mL (≈ 0.474 µM); in the assay with L6, 18.3 µg/mL (≈ 43.4 µM).
With `CCCC(O)CCCC[C@@H]1CCC[C@@H]2N[C@H](C)[C@@H](O)C[C@H]12` (stereo in doubt; 2) [listing 1 of 2 here], the IC50 is 37.3 µg/mL (≈ 125 µM) in the assay on Trypanosoma cruzi; 1.97 µg/mL (≈ 6.62 µM) in assay [1]; 10 µg/mL (≈ 33.6 µM) in the assay with Plasmodium falciparum [2]; 4 µg/mL (≈ 13.4 µM) in the assay with Plasmodium falciparum [3]; more than 30 µg/mL with L6.
For the compound `Nc1nc(N)nc(Nc2ccc([As]3SCC(CO)S3)cc2)n1` (stereo unspecified) [MELARSOPROL], the values for the IC50 (with Trypanosoma cruzi (setting [6]); in assay [1] (setting [7])) were 0.6 µg/mL and 0.0026 µg/mL, respectively.
On to `CCCC(O)CCCC[C@@H]1CCC[C@@H]2N[C@H](C)[C@@H](O)C[C@H]12` (stereo in doubt; 1) [listing 1 of 2 here], for which, in assay [4], the NA entry was “inactive”.
In the case of `CCCCC/C=C/C(=O)O[C@H]1C[C@@H]2[C@H](CCCCC(O)CCC)CCC[C@@H]2N[C@@H]1C` (stereo partly specified) [LEPADIN E], the 50% inhibitory concentration (IC50) came to 2.2 µg/mL (≈ 5.22 µM) with Trypanosoma cruzi (setting [6]); 0.38 µg/mL (≈ 0.901 µM) in assay [1] (setting [7]); 0.9 µg/mL (≈ 2.13 µM) with Plasmodium falciparum [2] (setting [8]); 0.4 µg/mL (≈ 0.949 µM) in the assay on Plasmodium falciparum [3] (setting [8]); 16.2 µg/mL (≈ 38.4 µM) with L6.
With `C[C@@H]1CC[C@H]2[C@@H](C)C(=O)O[C@@H]3O[C@@]4(C)CC[C@@H]1[C@]32OO4` [ARTEMISININ], the IC50 with Plasmodium falciparum [2] (setting [8]) was 0.003 µg/mL (≈ 0.0106 µM); in the assay on Plasmodium falciparum [3] (setting [8]) it was 0.001 µg/mL (≈ 0.00354 µM).
For `CCCC(O)CCCC[C@@H]1CCC[C@@H]2N[C@H](C)[C@@H](O)C[C@H]12` (stereo in doubt; 2) [listing 2 of 2 here], the NA result (with Microbotryum violaceum; in assay [5]; in assay [4]) was “inactive” each time.
`CCCC(O)CCCC[C@@H]1CCC[C@@H]2N[C@H](C)[C@@H](O)C[C@H]12` (stereo in doubt; 1) [listing 2 of 2 here]: the IC50 in the assay on Trypanosoma cruzi (setting [6]) is 37.2 µg/mL (≈ 125 µM); in assay [1] it was 5.6 µg/mL (≈ 18.8 µM); in the assay with Plasmodium falciparum [2] (setting [8]) it was 10 µg/mL (≈ 33.6 µM); in the assay on Plasmodium falciparum [3] (setting [8]), 6.1 µg/mL (≈ 20.5 µM); in the assay on L6, more than 30 µg/mL.
For the compound `CCCCC/C=C/C(=O)O[C@H]1C[C@@H]2[C@H](CCCCC(O)CCC)CCC[C@@H]2N(C(=O)c2ccc(Br)cc2)[C@@H]1C` (stereo partly specified), the results for the IC50 (in assay [1] (setting [7]); with Plasmodium falciparum [2] (setting [8]); in the assay on Plasmodium falciparum [3] (setting [8])) were 36.9 µg/mL (≈ 60.9 µM), 0.4 µg/mL (≈ 0.662 µM) and 0.5 µg/mL (≈ 0.827 µM), respectively.
